{"source": "ChEMBL document CHEMBL1123309", "about": "“Esters and lactones of phenolic amino carboxylic acids: prodrugs for iron chelation” (J Med Chem, 1986)", "key": {"Mus musculus [1]": {"tested_on": "Mus musculus", "test": "BDF1 male mice were administered with 129 mg/kg intraperitoneally and percent change in iron levels was determined in Urine", "type": "functional", "details": "route intraperitoneal", "how_it_was_run": "(§1)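 Male BDF1 mice made iron-overloaded by transfusion of washed, heat-treated (50 °C, 30 min) canine red cells. Dosing began 2 days after the last transfusion, once daily for 7 days, in distilled water or 2% Polysorbate 80 suspension. Daily group urine was collected. Pooled feces were digested in 1 N HCl (90 °C, 30 min). Liver and spleen were homogenized in saline. Iron was measured by atomic absorption and expressed as % change vs transfused controls.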"}, "Mus musculus [2]": {"tested_on": "Mus musculus", "test": "BDF1 male mice were administered with 129 mg/kg intraperitoneally and percent change in iron levels was determined in Spleen", "type": "functional", "details": "route intraperitoneal", "how_it_was_run": "as §1"}, "Mus musculus [3]": {"tested_on": "Mus musculus", "test": "BDF1 male mice were administered with 129 mg/kg intraperitoneally and percent change in iron levels was determined in Liver", "type": "functional", "details": "route intraperitoneal", "how_it_was_run": "as §1"}, "Mus musculus [4]": {"tested_on": "Mus musculus", "test": "BDF1 male mice were administered with 129 mg/kg intraperitoneally and percent change in iron levels was determined in Feces", "type": "functional", "details": "route intraperitoneal", "how_it_was_run": "as §1"}, "Mus musculus [5]": {"tested_on": "Mus musculus", "test": "BDF1 male mice were administered with 129 mg/kg intraperitoneally and number of survivors was determined out 10 tested", "type": "functional", "details": "route intraperitoneal", "how_it_was_run": "(§2)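 Male BDF1 mice were iron-loaded by transfusion of canine red cells. The cells were heparinised, washed twice in isotonic saline and heated at 50 °C for 30 min. Dosing started two days after the last transfusion, once daily for 7 consecutive days. Compounds were given in distilled water or as a fine aqueous suspension with Polysorbate 80 (2% final). Toxic signs were recorded daily and survivors counted per group.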"}, "Rattus norvegicus [6]": {"tested_on": "Rattus norvegicus", "test": "Percent change in iron levels was determined in feces using iron overload rat model where the route of administration is Peroral", "type": "ADME, organism-based", "details": "in vivo, po"}, "Rattus norvegicus [7]": {"tested_on": "Rattus norvegicus", "test": "Percent change in iron levels was determined in feces using iron overload rat model where the route of administration is Intraperitoneal", "type": "ADME, organism-based", "details": "in vivo, ip"}, "Mus musculus [8]": {"tested_on": "Mus musculus", "test": "BDF1 male mice were administered with 300 mg/kg intraperitoneally and percent change in iron levels was determined in Urine", "type": "functional", "details": "route intraperitoneal", "how_it_was_run": "(§3)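 Male BDF1 mice were hypertransfused with washed, heat-treated (50 °C, 30 min) canine red cells. Starting 2 days after the last transfusion, they received one ip injection daily for 7 days, in distilled water or an aqueous suspension with Polysorbate 80 (2% final). Group urine was collected every 24 h. Feces were digested in 1 N HCl (90 °C, 30 min, triplicate). Liver and spleen were homogenized. Iron was measured by atomic absorption and reported as % change vs transfused controls.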"}, "[9]": {"test": "Compound was evaluated for lethal dose after intraperitoneal administration using iron overload rat model", "type": "toxicity, organism-based", "details": "in vivo, ip"}, "Rattus norvegicus [10]": {"tested_on": "Rattus norvegicus", "test": "Percent change in iron levels was determined in urine using iron overload rat model where the route of administration is Intraperitoneal", "type": "ADME, organism-based", "details": "in vivo, ip"}, "Rattus norvegicus [11]": {"tested_on": "Rattus norvegicus", "test": "Percent change in iron levels was determined in urine using iron overload rat model where the route of administration is Peroral", "type": "ADME, organism-based", "details": "in vivo, po"}, "Mus musculus [12]": {"tested_on": "Mus musculus", "test": "BDF1 male mice were administered with 300 mg/kg intraperitoneally and percent change in iron levels was determined in liver", "type": "functional", "details": "route intraperitoneal", "how_it_was_run": "as §3"}, "Mus musculus [13]": {"tested_on": "Mus musculus", "test": "BDF1 male mice were administered with 300 mg/kg intraperitoneally and number of survivors was determined out of 10 tested", "type": "functional", "details": "route intraperitoneal", "how_it_was_run": "as §2"}, "Mus musculus [14]": {"tested_on": "Mus musculus", "test": "BDF1 male mice were administered with 300 mg/kg intraperitoneally and percent change in iron levels was determined in Spleen", "type": "functional", "details": "route intraperitoneal", "how_it_was_run": "as §3"}, "Mus musculus [15]": {"tested_on": "Mus musculus", "test": "BDF1 male mice were administered with 300 mg/kg intraperitoneally and percent change in iron levels was determined in Feces", "type": "functional", "details": "route intraperitoneal", "how_it_was_run": "as §3"}, "Mus musculus [16]": {"tested_on": "Mus musculus", "test": "BDF1 male mice were administered with 100 mg/kg intraperitoneally and percent change in iron levels was determined in Feces", "type": "functional", "details": "route intraperitoneal", "how_it_was_run": "as §1"}, "Mus musculus [17]": {"tested_on": "Mus musculus", "test": "BDF1 male mice were administered with 200 mg/kg intraperitoneally and number of survivors was determined out of 10 tested", "type": "functional", "details": "route intraperitoneal", "how_it_was_run": "as §2"}, "Mus musculus [18]": {"tested_on": "Mus musculus", "test": "BDF1 male mice were administered with 200 mg/kg intraperitoneally and percent change in iron levels was determined in Spleen", "type": "functional", "details": "route intraperitoneal", "how_it_was_run": "as §1"}, "Mus musculus [19]": {"tested_on": "Mus musculus", "test": "BDF1 male mice were administered with 200 mg/kg intraperitoneally and percent change in iron levels was determined in Urine", "type": "functional", "details": "route intraperitoneal", "how_it_was_run": "as §1"}, "Mus musculus [20]": {"tested_on": "Mus musculus", "test": "BDF1 male mice were administered with 200 mg/kg intraperitoneally and percent change in iron levels was determined in Feces", "type": "functional", "details": "route intraperitoneal", "how_it_was_run": "as §1"}, "Mus musculus [21]": {"tested_on": "Mus musculus", "test": "BDF1 male mice were administered with 100 mg/kg intraperitoneally and percent change in iron levels was determined in Liver", "type": "functional", "details": "route intraperitoneal", "how_it_was_run": "as §1"}, "Mus musculus [22]": {"tested_on": "Mus musculus", "test": "BDF1 male mice were administered with 100 mg/kg intraperitoneally and percent change in iron levels was determined in Urine", "type": "functional", "details": "route intraperitoneal", "how_it_was_run": "as §1"}, "Mus musculus [23]": {"tested_on": "Mus musculus", "test": "BDF1 male mice were administered with 100 mg/kg intraperitoneally and number of survivors was determined out of 10 tested", "type": "functional", "details": "route intraperitoneal", "how_it_was_run": "as §2"}, "Mus musculus [24]": {"tested_on": "Mus musculus", "test": "BDF1 male mice were administered with 100 mg/kg intraperitoneally and percent change in iron levels was determined in Spleen", "type": "functional", "details": "route intraperitoneal", "how_it_was_run": "as §1"}, "Mus musculus [25]": {"tested_on": "Mus musculus", "test": "BDF1 male mice were administered with 200 mg/kg intraperitoneally and percent change in iron levels was determined in liver", "type": "functional", "details": "route intraperitoneal", "how_it_was_run": "as §1"}}}
{"smiles": "O=C([O-])CN(CCN(CC(=O)[O-])c1ccccc1O)c1ccccc1O.[Li+].[Li+]", "values": [{"measurement": "Iron change", "setting": "Mus musculus [1]", "value": 28, "unit": "%"}, {"measurement": "Iron change", "setting": "Mus musculus [2]", "value": -7, "unit": "%"}, {"measurement": "Iron change", "setting": "Mus musculus [3]", "value": -49, "unit": "%"}, {"measurement": "Iron change", "setting": "Mus musculus [4]", "value": -38, "unit": "%"}, {"measurement": "No. of survivors", "setting": "Mus musculus [5]", "value": 9}]}
{"smiles": "O=C(O)CN(Cc1ccccc1O)CC(O)CN(CC(=O)O)Cc1ccccc1O", "values": [{"measurement": "Iron change", "setting": "Rattus norvegicus [6]", "value": 20, "unit": "%"}, {"measurement": "Iron change", "setting": "Rattus norvegicus [7]", "value": 255, "unit": "%"}, {"measurement": "Iron change", "setting": "Mus musculus [8]", "value": 127, "unit": "%"}, {"measurement": "LD50", "setting": "[9]", "value": "≥ 800", "unit": "mg/kg"}, {"measurement": "Iron change", "setting": "Rattus norvegicus [10]", "value": 118, "unit": "%"}, {"measurement": "Iron change", "setting": "Rattus norvegicus [11]", "value": 30, "unit": "%"}, {"measurement": "Iron change", "setting": "Mus musculus [12]", "value": -50, "unit": "%"}, {"measurement": "No. of survivors", "setting": "Mus musculus [13]", "value": 10}, {"measurement": "Iron change", "setting": "Mus musculus [14]", "value": 6, "unit": "%"}, {"measurement": "Iron change", "setting": "Mus musculus [15]", "value": -32, "unit": "%"}]}
{"smiles": "O=C([O-])CN(CCN(CC(=O)[O-])c1ccccc1O)c1ccccc1O.[Na+].[Na+]", "values": [{"measurement": "Iron change", "setting": "Mus musculus [16]", "value": 3, "unit": "%"}, {"measurement": "No. of survivors", "setting": "Mus musculus [17]", "value": 5}, {"measurement": "Iron change", "setting": "Mus musculus [18]", "value": 22, "unit": "%"}, {"measurement": "Iron change", "setting": "Mus musculus [19]", "value": 143, "unit": "%"}, {"measurement": "Iron change", "setting": "Mus musculus [20]", "value": -15, "unit": "%"}, {"measurement": "Iron change", "setting": "Mus musculus [21]", "value": -22, "unit": "%"}, {"measurement": "Iron change", "setting": "Mus musculus [22]", "value": 106, "unit": "%"}, {"measurement": "No. of survivors", "setting": "Mus musculus [23]", "value": 10}, {"measurement": "Iron change", "setting": "Mus musculus [24]", "value": 7, "unit": "%"}, {"measurement": "Iron change", "setting": "Mus musculus [25]", "value": -22, "unit": "%"}]}
